Screens: PubChem BioAssay, several laboratories
The entries come from a sample that favours hits as a whole.
Mdm2 ligase inh: inhibitors of human Mdm2 E3 ubiquitin ligase | 0.11% of 210,000 active | signal enhancement, % at 5 µM | Q00987 | cell-based MDM2 ubiquitination luciferase reporter, 2 h; 0 = plate control, 100 = twice control, blank-subtracted;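 active = signal enhancement of 30% or more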;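 note: luminescence tracks abundance of the self-degrading MDM2-luciferase fusion protein; higher signal means inhibition of MDM2 E3 ligase activity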
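Buffer or medium: Cells held in DMEM | Assay system: Stable mammalian line carrying autodegrading MDM2–luciferase fusion reporter | Quantity: 2000 cells/well | Times: 4 h settle plus 2 h compound, 37 °C | Doses: One concentration, 5 µM, with 0.2% DMSO | Technique: Luminescence with SteadyLite reagent, 15 min at room temperature | Benchmarks: Plate controls and plate blanks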
L major viab: reduces viability of Leishmania major promastigotes | resazurin fluorescence viability | 9% of 200,000 active | inhibition, % at 10 µM; in the data active = inhibition above about 50%;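 note: promastigotes grown with compound for 44 hours at 28 °C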
S1P3 antag: blocks the human S1P3 receptor | Q99500 | CHO S1P3 NFAT-BLA reporter, FRET fluorescence, antagonist mode | inhibition, % at 4.98 µM | 0.27% of 170,000 active;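 active = inhibition above the plate cutoff, the mean inhibition of test wells on that plate plus 3 SD, cut at about 28% in these data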;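 note: cells challenged with S1P at its EC80 of 0.8 µM; blue over green emission ratio from cleaved BLA substrate after 4 h stimulation; 0% = S1P-stimulated wells and 100% = unstimulated DMSO-only wells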
Target sequence (Q99500 whole entry, looked up): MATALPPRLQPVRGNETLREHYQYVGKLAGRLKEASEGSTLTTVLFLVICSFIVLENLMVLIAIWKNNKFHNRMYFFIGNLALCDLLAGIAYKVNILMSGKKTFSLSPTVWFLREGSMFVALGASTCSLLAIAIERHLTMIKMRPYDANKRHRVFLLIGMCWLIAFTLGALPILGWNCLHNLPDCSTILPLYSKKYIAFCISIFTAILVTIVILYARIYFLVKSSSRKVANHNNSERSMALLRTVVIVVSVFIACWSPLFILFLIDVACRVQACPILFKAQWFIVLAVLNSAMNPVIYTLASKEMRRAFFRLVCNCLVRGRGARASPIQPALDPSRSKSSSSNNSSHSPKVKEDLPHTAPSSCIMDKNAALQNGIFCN
S1P4 agonist: human S1P4 receptor agonism. S1P4-expressing cell line, agonist reporter assay. 0.35% of 220,000 active. activation, % at 4.98 µM. O95977; in the data active = activation above about 11%;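 note: 0% = DMSO vehicle and 100% = reference agonist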
S1P4 antag: human S1P4 receptor antagonism | O95977 | S1P4-expressing cells, antagonist mode, reporter read-out | inhibition, % at 4.98 µM | 0.26% of 220,000 active; in the data active = inhibition above about 29%;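 note: 0% = wells stimulated with agonist and 100% = vehicle wells without agonist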
S1P4 agonist cf: confirmation of human S1P4 receptor agonists; shares compounds with S1P4 agonist; S1P4 agonist cell-based reporter assay; activation, % at 4.98 µM; 7% of 740 active; AID 1523; in the data active = activation above about 12%;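 note: 0% = vehicle and 100% = full reference agonist response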
S1P1 agonist: counter-screen for S1P4 agonists: agonists of human S1P1; shares compounds with S1P4 agonist; S1P1 agonist cell-based assay, activation; activation, % at 4.98 µM; 4% of 740 active; AID 1563; in the data active = activation above about 21%;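 note: 0% = vehicle wells and 100% = reference agonist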
* marks the source's active call; other numbers are inactive results; nt = not tested or not shown.

SMILES	Mdm2 ligase inh	L major viab	S1P3 antag	S1P4 agonist	S1P4 antag	S1P4 agonist cf	S1P1 agonist
Clc1ccc(C2CC(c3cccs3)n3ncnc3N2)c(Cl)c1 (configuration not stated)	1	14	11	27*	5	-2	-5
Cc1cc(-c2nnnn2-c2cc(Cl)cc(Cl)c2)no1	-2	nt	1	-1	-6	nt	nt
CCN(CC)CCNC(=O)c1c(C)oc2cc(Br)c(OC)cc12	-13	22	nt	1	-11	nt	nt
COc1ccc2[nH]cc(CCNS(=O)(=O)c3ccc(C)cc3)c2c1	2	nt	-16	0	-2	nt	nt
CC(C)Sc1nc2ccc(Br)cc2[nH]1	7	2	-8	14*	-15	-2	2
Cc1ccc(C(O)(C(=O)NN(C(=O)c2ccccc2)c2ccccc2)c2ccc(C)cc2)cc1	-16	32	16	-1	4	nt	nt
O=c1c(Cc2ccc(F)cc2)c(O)ccn1CCc1ccccn1	-5	3	5	1	-19	nt	nt
O=S(=O)(CCNCc1cccs1)c1ccc(Cl)cc1	-8	nt	-15	36*	8	-2	-2
CCOC(=O)c1sc(NC(=S)NC(=O)c2ccco2)nc1C	-4	1	-2	34*	-1	-3	-2
CC(C)c1ccc(O)c(NC(=S)NC(=O)CCc2ccccc2)c1	-15	-6	-11	0	1	nt	nt
CCCNC(=S)N1CCC(C(=O)c2ccc3c(c2)OCCO3)CC1	-10	3	-8	1	10	nt	nt
CC(C)(C)NC(=O)CSc1nc2scc(-c3ccccc3)c2c(=O)[nH]1	-12	36	-3	0	-2	nt	nt
Cc1ccccc1NC(=O)C1CCC(C)(C(=O)O)C1(C)C (configuration not stated)	-19	-4	-7	0	2	nt	nt
CCCSc1nc(C)cc(C)c1S(C)(=O)=O	-2	-1	0	1	-6	nt	nt
O=C(NCC1CCCO1)/C(=C/c1ccccc1)NC(=O)c1ccccc1 (configuration not stated)	-9	-4	14	28*	-25	-3	-6
O=C(c1ccc(NS(=O)(=O)c2cccc3cccnc23)cc1)N1CCCCC1	-13	2	-11	23*	5	-1	-4
Cc1ccc(-c2nc3ccccc3c(C(=O)NCc3cccs3)c2C)cc1	-12	31	nt	-1	-18	nt	nt
CCOC(=O)C1=C(C)NC(=O)NC1c1ccc(N2CCC(c3ccccc3)=N2)cc1 (configuration not stated)	-12	14	-15	15*	1	7	16
CCOC1(OCC)N=C(N)C2(C#N)C(c3cccc(C)c3)C12C#N (configuration not stated)	-8	-2	nt	2	-27	nt	nt
COc1cccc(C(=O)NNC(=O)Cc2cccs2)c1	-30	-2	-3	24*	-9	-1	3
CCOc1cc(/C=N/O)ccc1OCc1ccc(F)cc1	-2	37	-3	1	-11	nt	nt
O=C(Nc1ccc2c(c1)OCO2)N1CCN(S(=O)(=O)c2ccc(Cl)cc2)CC1	-10	-3	-17	-1	-16	nt	nt
NC(=O)C1(N2CCCCC2)CCN(C(=S)Nc2ccc(F)c(Cl)c2)CC1	-4	0	-7	1	-16	nt	nt
CCOC(=O)C1=C(C)Nc2nc(C)nn2C1c1ccc(C)cc1 (configuration not stated)	nt	-5	-2	13*	-5	-3	-9
COc1ccc(NS(=O)(=O)c2cccc(C(=O)N/N=C/c3ccc(O)cc3)c2)cc1	-11	-10	-3	1	-19	nt	nt
SMILES	Mdm2 ligase inh	L major viab	S1P3 antag	S1P4 agonist	S1P4 antag	S1P4 agonist cf	S1P1 agonist
Cc1ncc(C[n+]2csc(CCOC(=O)CC34CC5CC(CC(C5)C3)C4)c2C)c(N)n1	-2	-7	-17	1	-15	nt	nt
CCN(C(=S)Nc1ccc(C(C)=O)cc1)C1CCCCC1	7	-4	-4	42*	-21	-2	-5
Cc1cccc(C)c1Nc1nnc(SC(C)C(=O)Nc2c(C)n(C)n(-c3ccccc3)c2=O)s1 (configuration not stated)	-6	-7	-3	1	-8	nt	nt
O=C(/C=C/c1ccc(O)c(O)c1)c1ccccc1O	-31	nt	-7	0	6	nt	nt
COc1ccccc1C(=O)NC(=S)Nc1ccc(N2CCOCC2)c(Cl)c1	-11	13	-16	36*	-5	2	81*
CC(=O)c1nnn(-c2ccc([N+](=O)[O-])cc2C)c1C	18	1	-2	1	-8	nt	nt
CN1CCN(C(=O)c2ccccc2-c2ccccc2C(=O)O)CC1	-6	-4	17	1	-7	nt	nt
Nc1nnc(-c2cn(-c3ccccc3)nc2-c2ccc(Cl)cc2)o1	-5	nt	-11	1	11	nt	nt
O=C(CN1c2ccccc2Sc2ccccc21)NNC(=S)Nc1ccc(Cl)cc1	-16	nt	-5	94*	1	-1	-4
COc1ccc(NC(=O)COC(=O)c2c3c(nc4ccccc24)CCCC3)cc1Cl	-8	23	nt	2	-8	nt	nt
N#CCCn1nc(-c2ccc([N+](=O)[O-])cc2)cc1Nc1ccccc1NC(=O)C(F)(F)F	-9	5	1	-2	-7	nt	nt
Cc1cccc(C)c1N(Cc1ccccc1F)S(C)(=O)=O	nt	2	3	33*	5	-2	-2
COCCSc1ccccc1C(=O)N1CCN(Cc2ccccc2)CC1	-2	-10	-9	13*	-10	-2	-7
CC(=O)N=c1c(C#N)cc2c(=O)n3ccccc3nc2n1CCCOC(C)C	-6	nt	-3	16*	-22	4	1
CCOC(=O)Cn1nc(C)c(NC(=O)c2ccc([N+](=O)[O-])c(C)c2)c1C	-20	4	6	0	-14	nt	nt
CCOc1cc(CNCCSc2nnnn2C)cc(Br)c1OCc1ccc(F)cc1	-19	50*	10	41*	1	-1	-10
CN=C1S/C(=C\c2cc(C)n(-c3ccccc3F)c2C)C(=O)N1C	-15	62*	nt	59*	-35	89*	72*
CN1CCN(C(=O)C(N)Cc2ccccc2)CC1 (configuration not stated)	-26	6	-7	18*	4	-2	-1
CC(C)CC(=O)Nc1ccc(-c2nnn(CC(=O)NCc3ccco3)n2)cc1	-14	3	-10	14*	-4	-2	-5
Cc1ccc(NC(=O)Cn2cc3c(n2)CCC(C)C3)cc1 (configuration not stated)	9	-9	-23	27*	3	-2	-7
Cc1ccc(S(=O)(=O)Nc2ccc(O)c(Sc3ncn[nH]3)c2)cc1	-9	-1	15	0	13	nt	nt
Cn1cccc1C(=O)NC(=O)COC(=O)CNC(=O)CNC(=O)c1ccc(Cl)cc1Cl	-17	5	-24	22*	-4	-2	8
Cc1onc(-c2ccccc2)c1C(=O)NCCN1CCOCC1	1	-5	8	17*	6	-1	-4
CCOC(=O)C1CCN(c2cc(C)nc3cc(-c4cccc(F)c4)nn23)CC1	-21	-5	-14	13*	4	-1	3
c1ccc(-c2cn(-c3ccccc3)c3ncnc(N4CCCCC4)c23)cc1	-1	29	-8	-2	-13	nt	nt
